# In the library only some 4.4% were active in any assay of this set; here they are far more common.
# SENP1 inh – blocks the human SENP1 SUMO protease catalytic domain; Q9P0U3; recombinant SENP1 catalytic domain, CyPet-SUMO1-YPet FRET cleavage; inhibition, % at 10 µM; 0.21% of 360,000 active; AID 624204;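 active means inhibition at least 30% at 10 µM, raw YFP signal under a set limit, fluorescence ratio 0.5 to 1.5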;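 further: 0% = enzyme with DMSO and 100% = no enzyme wells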
# Target sequence (Q9P0U3 419-644 limits assumed): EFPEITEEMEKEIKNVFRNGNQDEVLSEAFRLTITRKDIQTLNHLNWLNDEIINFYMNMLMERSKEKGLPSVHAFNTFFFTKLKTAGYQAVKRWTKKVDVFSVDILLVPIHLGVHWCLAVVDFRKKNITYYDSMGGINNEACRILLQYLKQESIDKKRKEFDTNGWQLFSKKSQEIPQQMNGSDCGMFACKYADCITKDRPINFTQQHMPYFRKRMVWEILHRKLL
#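 material = recombinant human SENP1 catalytic domain, His6-tagged | quantity = 20 pM enzyme | reagent = 25 nM SUMO1 FRET substrate | compound dosing = 10 µM single point, 0.5% DMSO | timing = 50 min enzyme reaction, room temperature, light-protected | detection = FRET, CFP and YFP emission | control set = no-enzyme low, enzyme-DMSO high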
# MPTP block – inhibitors of mitochondrial permeability transition pore; isolated mouse mitochondria, Ca2+ swelling absorbance, 30 min; 1.4% of 360,000 active; inhibition, % at 10 µM;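 active means inhibition of 50% or more, scaled per plate between neutral and stimulator controls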;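 further: 0% = DMSO wells given calcium and 100% = 1 mM EGTA wells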
# GRIN3A LBD mod – modulates the human NR3A ligand-binding domain | NR3A LBD differential scanning fluorimetry, Tm shift; 0% = protein alone, 100% = glycine-bound protein | Tm shift relative to glycine control, % at 25 µM | 2.5% of 340,000 active;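 active means melting temperature shift of at least 10% of the positive control shift, at one fixed dose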
# EBI2 block – antagonists of human EBI2 receptor | P32249 | EBI2 beta-arrestin recruitment, luminescence, 7a,25-OHC stimulated | inhibition, % at 5 µM | 0.81% of 360,000 active; in the data active means inhibition above about 38%;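 further: enzyme fragment complementation signal reports receptor beta-arrestin coupling in cells; 0% = agonist plus DMSO wells and 100% = wells without agonist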
# Target sequence (P32249 whole entry, looked up, the tested form may be a part): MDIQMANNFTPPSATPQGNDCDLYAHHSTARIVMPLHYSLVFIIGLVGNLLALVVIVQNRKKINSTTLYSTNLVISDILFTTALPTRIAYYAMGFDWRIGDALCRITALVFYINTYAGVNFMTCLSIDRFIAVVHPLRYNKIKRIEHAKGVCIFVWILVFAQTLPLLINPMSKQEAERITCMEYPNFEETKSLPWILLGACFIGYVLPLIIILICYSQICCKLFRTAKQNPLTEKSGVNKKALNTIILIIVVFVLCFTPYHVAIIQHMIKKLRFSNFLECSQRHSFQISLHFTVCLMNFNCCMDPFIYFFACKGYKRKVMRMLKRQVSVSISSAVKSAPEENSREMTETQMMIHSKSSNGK
# MPTP counter – Rhodamine 123 counter-screen of mitochondrial pore hits. shares compounds with MPTP block. isolated mitochondria, membrane potential, Rhodamine 123 fluorescence. inhibition, % at 10 µM. 78% of 5,000 active. AID 624504; in the data active means inhibition above about 22%;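 further: 0% = DMSO vehicle and 100% = positive control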
# MPTP abs DR – MPTP inhibition, dose response swelling confirmation; 58% of 780 active; isolated mitochondria swelling, absorbance; IC50, µM; AID 651561; shares compounds with MPTP block; in the data active means IC50 below about 20 µM
# MPTP cs DR – counter-screen for mitochondrial permeability transition pore inhibitors, dose response; shares compounds with MPTP block; isolated mitochondria counterscreen, fluorescence read-out; IC50, µM; 49% of 780 active; AID 651564; in the data active means IC50 below about 80 µM
# Numbers without * were called inactive; i = inactive; nt = no result given.
SMILES,SENP1 inh,MPTP block,GRIN3A LBD mod,EBI2 block,MPTP counter,others
COC(=O)c1c(NC(=O)c2ccccc2)sc(C(N)=O)c1C,-3,0,0,5,nt,
Cc1ccc(SCc2[nH]nc3c2C(c2cccnc2)C(C#N)=C(N)O3)cc1 (centres undefined),1,2,1,5,nt,
COC(=O)c1cc([N+](=O)[O-])c(C)c(C)n1,4,54*,nt,-4,-2,MPTP abs DR=>100;MPTP cs DR=>80
O=C(O)CCC(=O)Nc1nnc(C(F)(F)F)s1,0,0,2,-6,nt,
N#Cc1c(-c2ccc(Cl)cc2)n(O)c2ccccc12,-3,96*,23*,-24,100*,
Cc1nc(SCC(=O)NCCN2C(=O)CSC2=O)nc(C)c1C,0,0,-4,-13,nt,
Cc1cc(Nc2ccc(Cl)cc2)nc(NCc2ccccc2)n1,0,53*,-2,1,31*,
CC(C)C(=O)N1CCC(CN=CC2=C(O)CC(C)(C)CC2=O)CC1,0,69*,-1,-15,113*,
O=C(CSc1cn[nH]n1)Nc1ccccc1C(F)(F)F,1,0,-1,3,nt,
Cc1ccc(-c2nn(-c3ccccc3)cc2CNCc2ccccc2)cc1,-1,96*,-4,-3,-3,MPTP abs DR=4.7*;MPTP cs DR=30*
COc1ccc2c(COC(=O)CNC(=O)C34CC5CC(CC(C5)C3)C4)cc(=O)oc2c1,-38,2,-7,4,nt,
COc1cccc(NC(=O)CSc2ncnc3c2cnn3Cc2ccccc2)c1,3,55*,-6,2,40*,
CCc1nc2ccc(C(=O)Nc3ccc(OC)c(OC)c3)cn2c1N(C)Cc1nccs1,-24,1,nt,5,nt,
CCCCNC(=S)Nc1ccc(-c2nc3ccc(C)cc3s2)cc1,-34,88*,31*,9,87*,
CC1CCCCN1C(=O)c1cc(S(=O)(=O)N2CCCCC2)c[nH]1 (centres undefined),-1,-1,0,-5,nt,
Clc1ccc(/C=C/c2nc3ccccc3[nH]2)c(Cl)c1,-4,86*,17*,15,79*,
CCOC(=O)c1ccc(Nc2nnc(C(C)(C)C)c(=O)[nH]2)cc1,3,93*,-6,2,83*,
COc1ccc(CC(=O)Nc2cccc(C(=O)Nc3ccccc3C(=O)O)c2)cc1OC,1,0,-6,-2,nt,
Cc1occc1C(=O)NNC(=O)c1ccc(Br)o1,0,0,0,-8,nt,
COc1cccc(-n2cc(CNCc3cn(C)nc3-c3ccccc3F)cn2)c1,-3,1,-1,4,nt,
O=S1(=O)c2cccc3cccc(c23)N1Cc1nnc(-c2ccccc2Br)o1,-2,76*,-2,2,47*,
Cc1cccc(C(C(=O)NC2CCCCC2)N(Cc2cccnc2)C(=O)c2csnn2)c1 (centres undefined),-6,0,0,-12,nt,
O=S(=O)(NCc1ccncc1)c1ccc(Br)s1,3,63*,-1,-9,96*,
Fc1ccc(COc2ccccc2CNCc2ccncc2)cc1,2,0,-10,-7,nt,
Oc1ccc(/C=N/Nc2ccc(C(F)(F)F)cn2)c(O)c1,5,2,nt,10,nt,
SMILES,SENP1 inh,MPTP block,GRIN3A LBD mod,EBI2 block,MPTP counter,others
CC(C)(C)c1ccc(S(=O)(=O)Nc2ccc(Cc3ccncc3)cc2)cc1,1,73*,-24,3,74*,
COc1cccc(NC(=O)CN(C)CC(=O)Nc2cccc(C(F)(F)F)c2)c1,3,2,-12,-5,nt,
CCOc1ccc(CN(C)CC(O)COC(c2ccc(OC)cc2)c2ccc(OC)cc2)cc1 (centres undefined),-1,67*,-2,2,0,MPTP abs DR=15*;MPTP cs DR=48*
COc1ccc(C=NNC(=S)NN=Cc2ccc(OC)c(OC)c2)cc1OC,-2,0,-26,-19,nt,
CC(Oc1cccc(Cl)c1)C(=O)Nc1cc(S(=O)(=O)N2CCOCC2)ccc1N1CCCC1 (centres undefined),0,1,-2,5,nt,
O=C(Nc1ccc(-c2cn3ccsc3n2)cc1)C1CCCC1,-1,-2,-3,-2,nt,
NC(=O)c1ccc(N2CCN(S(=O)(=O)c3ccccc3)CC2)c([N+](=O)[O-])c1,1,73*,1,10,21*,
Cc1ccc(NC(=S)Nc2nc(CC(=O)Nc3ccccc3)cs2)cc1,-12,78*,17*,18,84*,
Oc1nc(Nc2ccc(Cl)cc2Cl)sc1/C=C1\C=Nc2ccccc21,-42,96*,23*,-6,58*,
Cc1cc(O)c(C(C)C)cc1N=Nc1ccccc1C(=O)O,26,76*,0,3,52*,
COc1ccc(NS(=O)(=O)c2ccc3c(c2)OCCO3)cc1OC,2,85*,0,2,86*,
CC1=C(CC(=O)O)c2cc(F)ccc2C1=Cc1ccc(S(C)(=O)=O)cc1,1,-4,-1,-1,nt,
O=C(O)c1ccc(S(=O)(=O)N(CCc2ccccc2)Cc2ccc(Cl)cc2)cc1,0,1,-9,-1,nt,
O=C(Nc1cccc(Cl)c1)Nc1sccc1-c1nc2ccccc2s1,-82,78*,29*,-4,69*,
O=C(Nc1cccnc1)c1cccnc1,2,-1,0,-12,nt,
O=C(Cc1cnc2ncnn2c1)N1CCc2c([nH]c3ccccc23)C1c1ccccn1 (centres undefined),-15,-2,-2,8,nt,
C(=C\c1ccccc1)/CN1CCN(c2ncnc3c2oc2ccccc23)CC1,-4,95*,0,10,94*,
c1ccc(-c2csc3ncnc(NCc4ccccn4)c23)cc1,-2,62*,0,-1,33*,
CC(C)[C@@H]1CC[C@@H](C)C[C@H]1OC(=O)C[n+]1cc(-c2ccc(Cl)cc2)n2c1CCCCC2,0,64*,-1,5,86*,
COC(=O)c1ccc(NC(=S)NCCc2cccc(C)c2)cc1,1,88*,24*,24,91*,
Cc1ccc(-c2cc(C(=O)Nc3cccnc3)[nH]n2)c(O)c1C,-2,62*,28*,-7,71*,
C=C(C)Cn1c(Sc2nc3ccccc3[nH]2)nc2c1c(=O)[nH]c(=O)n2C,-2,1,0,-12,nt,
COC(=O)c1c(NC(=O)CCNCc2ccco2)sc2c1CCC2,-1,1,0,-5,nt,
Cc1nn(-c2ccccc2)c(C)c1NC(=O)COC(=O)Cc1ccccc1F,4,-2,1,2,nt,
O=C(Nc1cccc(Cl)c1)Nc1csc([N+](=O)[O-])c1,5,72*,31*,-12,69*,
